From ChEMBL document CHEMBL5107950, “Structure-based design of haloperidol analogues as inhibitors of acetyltransferase Eis from Mycobacterium tuberculosis to overcome kanamycin resistance” (RSC Med Chem, 2021)
In brackets after ≈: the same amount, converted by molar mass. Activity calls are given as the source filed them. The rule behind the calls is not given here.

Columns and labels:
[1] = molecular target: T1, N-acetyltransferase Eis (Mycobacterium tuberculosis (strain ATCC 25618 / H37Rv), UniProt P9WFK7); assay: Inhibition of Mycobacterium tuberculosis Eis assessed as Eis-mediated kanamycin acetylation preincubated for 10 mins followed by substrate addition and measured for 2 to 5 mins using acetyl-CoA as substrate in presence of kanamycin by UV-Vis spectroscopy analysis
T1 sequence (P9WFK7 whole entry): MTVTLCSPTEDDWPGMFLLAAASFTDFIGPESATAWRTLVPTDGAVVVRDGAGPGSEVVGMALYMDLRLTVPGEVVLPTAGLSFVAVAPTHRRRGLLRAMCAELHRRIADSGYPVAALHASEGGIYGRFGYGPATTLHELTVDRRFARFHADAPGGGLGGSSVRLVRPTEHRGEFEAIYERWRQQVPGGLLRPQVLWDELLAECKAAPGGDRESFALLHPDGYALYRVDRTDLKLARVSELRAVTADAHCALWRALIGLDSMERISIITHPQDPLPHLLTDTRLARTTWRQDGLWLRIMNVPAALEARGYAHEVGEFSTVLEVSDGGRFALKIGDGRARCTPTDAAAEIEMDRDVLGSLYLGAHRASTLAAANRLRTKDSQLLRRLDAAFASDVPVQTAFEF
Outline: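 Recombinant Eis (1 µM) mixed with KAN (400 µM) in 50 mM Tris-HCl pH 8.0 and preincubated 10 min with 5-fold serially diluted inhibitor (10% DMSO in buffer). Reaction started with AcCoA and DTNB (2 mM each, as added). Absorbance read every 30 s for 20 min. Initial rates (first 2-5 min) fitted to Hill plot for IC50. At least triplicate.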

[2] = system: Mycobacterium tuberculosis; assay: Potentiation of kanamycin-induced antibacterial activity against Mycobacterium tuberculosis H37Rv assessed as kanamycin MIC incubated for 1 day followed by kanamycin addition for 6 days and by Alamar blue assay; format: functional; conditions: 168 h, time 7 day
Outline: (§1)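 Mtb in 7H9 + 10% ADC, 0.05% Tween 80, 0.4% glycerol at 37 °C. Inoculum adjusted to OD600 0.2, diluted 1:25. Cells preincubated 24 h at 37 °C with compound (100 µL of 200 µM solution). KAN then added: H37Rv at 2.5 and 1.25 µg/mL; K204 at 10, 5, 2.5, 1.25 µg/mL. Incubated 6 days, AlamarBlue added, colour read at 24 and 48 h. MIC = lowest KAN with no colour change. At least twice in duplicate.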

[3] = system: Mycobacterium tuberculosis; assay: Potentiation of kanamycin-induced antibacterial activity against Mycobacterium tuberculosis K204 assessed as kanamycin MIC incubated for 1 day followed by kanamycin addition for 6 days and by Alamar blue assay; format: functional; conditions: K204, 168 h, time 7 day; outline: as §1
[4] = molecular target: T1, N-acetyltransferase Eis; assay: Competitive inhibition of Mycobacterium tuberculosis Eis assessed as reduction in Eis-mediated kanamycin acetylation preincubated for 10 mins followed by substrate addition and measured for 2 to 5 mins using acetyl-CoA as substrate in presence of kanamycin by Lineweaver-Burk plot analysis
Outline: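 Same DTNB-coupled Eis acetylation assay used for IC50, run as Michaelis-Menten kinetics with inhibitor at 0-1 μM. Vmax and Km from these fits used to determine mode of inhibition. Quadruplicate.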

[5] = system: Mycolicibacterium smegmatis; assay: Antibacterial activity against Mycobacterium smegmatis mc2 155 assessed as inhibition of bacterial growth incubated upto 3 weeks hrs by resazurin dye based double-dilution method; format: functional; conditions: mc2 155, 504 h
Outline: (§2)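 Double-dilution broth MIC. Media: M. smegmatis, Mueller-Hinton; M. abscessus, 7H9 + 0.05% Tween80 + 0.4% glycerol; mc²6230, 7H9 + 0.05% tyloxapol, 0.5% glycerol, 10% OADC, 0.2% casamino acids, 24 µg/mL pantothenate; other mycobacteria, 7H9 + 0.05% Tween80, 0.4% glycerol, 10% ADC. Inoculum from agar set to 0.5 McFarland, then diluted 1:100.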

[6] = system: Mycobacteroides abscessus; assay: Antibacterial activity against Mycobacterium abscessus ATCC 19977 assessed as inhibition of bacterial growth incubated upto 3 weeks hrs by resazurin dye based double-dilution method; format: functional; conditions: ATCC 19977, 504 h; outline: as §2
[7] = system: Mycobacterium intracellulare; assay: Antibacterial activity against Mycobacterium intracellulare ATCC 13950 assessed as inhibition of bacterial growth incubated upto 3 weeks hrs by resazurin dye based double-dilution method; format: functional; conditions: ATCC 13950, 504 h; outline: as §2
[8] = system: Mycobacterium avium; assay: Antibacterial activity against Mycobacterium avium ATCC 25921 assessed as inhibition of bacterial growth incubated upto 3 weeks hrs by resazurin dye based double-dilution method; format: functional; conditions: ATCC 25921, 504 h; outline: as §2
[9] = system: Mycobacterium tuberculosis; assay: Antibacterial activity against Mycobacterium tuberculosis H37Ra ATCC NRS22 assessed as inhibition of bacterial growth incubated upto 3 weeks hrs by resazurin dye based double-dilution method; format: functional; conditions: H37Ra ATCC NRS22, 504 h; outline: as §2
[10] = system: Mycolicibacterium smegmatis; assay: Synergistic antibacterial activity against Mycobacterium smegmatis mc2 155 assessed as fold reduction in MIC value at 8 ug/ml in presence of spectinomycin by checkerboard assay; format: functional; conditions: dose 8 µg/ml
[11] = system: Mycolicibacterium smegmatis; assay: Synergistic antibacterial activity against Mycobacterium smegmatis mc2 155 assessed as fold reduction in MIC value at 8 ug/ml in presence of clarithromycin by checkerboard assay; format: functional; conditions: dose 8 µg/ml
[12] = system: HEK293; assay: Cytotoxicity against human HEK293 cells assessed as reduction in cell viability at 200 uM incubated for 24 hrs by resazurin assay; format: toxicity, cell-based; conditions: hek293, 24 h
Outline: (§3)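 Resazurin viability assay in DMEM + 10% FBS, 1% penicillin/streptomycin, 37 °C, 5% CO₂. Seeding: HEK-293 and J774A.1 at 1×10^4 cells/mL, A549 at 5×10^3 cells/mL. After 24 h, compounds added (0.78-200 μM, 0.5% DMSO final). Resazurin added 24 h later, read after 6 h. 1% Triton X as positive control. Quadruplicate.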

[13] = system: A549; assay: Cytotoxicity against human A549 cells assessed as reduction in cell viability at 50 to 200 uM incubated for 24 hrs by resazurin assay; format: toxicity, cell-based; conditions: a549, 24 h, dose 50-200 µM; outline: as §3
[14] = system: J774.A1; assay: Cytotoxicity against mouse J774.A1 cells assessed as reduction in cell viability at 100 uM incubated for 24 hrs by resazurin assay; format: toxicity, cell-based; conditions: j774.a1, 24 h; outline: as §3
[15] = system: J774.A1; assay: Cytotoxicity against mouse J774.A1 cells assessed as reduction in cell viability at 50 uM incubated for 24 hrs by resazurin assay; format: toxicity, cell-based; conditions: j774.a1, 24 h; outline: as §3
[16] = system: Mycolicibacterium smegmatis; assay: Synergistic antibacterial activity against Mycobacterium smegmatis mc2 155 assessed as fold reduction in MIC value at 8 ug/ml in presence of clofazimine by checkerboard assay; format: functional, organism-based; conditions: dose 8.0 µg/ml
[17] = system: Mycobacteroides abscessus; assay: Synergistic antibacterial activity against Mycobacterium abscessus ATCC 19977 assessed as reduction in bacterial growth presence of spectinomycin by checkerboard assay; format: functional, organism-based
Outline: (§4)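 Checkerboard in 96-well plates. Antibiotic two-fold serially diluted along columns, haloperidol derivative two-fold along rows. Bacteria prepared as for the MIC determination. MICs alone and in combination used to calculate FICI. At least duplicate independent trials.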

[18] = system: Mycobacteroides abscessus; assay: Synergistic antibacterial activity against Mycobacterium abscessus ATCC 19977 in presence of clarithromycin by checkerboard assay; format: functional, organism-based; outline: as §4
[19] = system: Mycobacteroides abscessus; assay: Synergistic antibacterial activity against Mycobacterium abscessus ATCC 19977 in presence of clofazimine by checkerboard assay; format: functional, organism-based; outline: as §4
[20] = system: Mycobacterium intracellulare; assay: Antibacterial activity against Mycobacterium intracellulare ATCC 13950 in presence of spectinomycin by checkerboard assay; format: functional, organism-based; outline: as §4
[21] = system: Mycobacterium intracellulare; assay: Antibacterial activity against Mycobacterium intracellulare ATCC 13950 in presence of clarithromycin by checkerboard assay; format: functional, organism-based; outline: as §4
[22] = system: Mycobacterium intracellulare; assay: Antibacterial activity against Mycobacterium intracellulare ATCC 13950 in presence of clofazimine by checkerboard assay; format: functional, organism-based; outline: as §4
[23] = system: Mycobacterium avium; assay: Antibacterial activity against Mycobacterium avium ATCC 25921 in presence of spectinomycin by checkerboard assay; format: functional, organism-based; outline: as §4
[24] = system: Mycobacterium avium; assay: Antibacterial activity against Mycobacterium avium ATCC 25921 in presence of clarithromycin by checkerboard assay; format: functional, organism-based; outline: as §4
[25] = system: Mycobacterium avium; assay: Antibacterial activity against Mycobacterium avium ATCC 25921 in presence of clofazimine by checkerboard assay; format: functional, organism-based; outline: as §4
[26] = system: Mycobacterium tuberculosis; assay: Synergistic antibacterial activity against Mycobacterium tuberculosis H37Ra ATCC NRS22 in presence of spectinomycin by checkerboard assay; format: functional, organism-based; outline: as §4
[27] = system: Mycobacterium tuberculosis; assay: Antibacterial activity against Mycobacterium tuberculosis H37Rv assessed as inhibition of bacterial growth at 100 uM incubated for 24 hrs by Alamar blue assay; format: functional, organism-based
[28] = system: Mycobacterium tuberculosis; assay: Antibacterial activity against Mycobacterium tuberculosis K204 assessed as inhibition of bacterial growth at 100 uM incubated for 24 hrs by Alamar blue assay; format: functional, organism-based
[29] = system: Escherichia coli; assay: Antibacterial activity against Escherichia coli MC1061 assessed as inhibition of bacterial growth incubated upto 3 weeks hrs by resazurin dye based double-dilution method; format: functional, organism-based
[30] = system: A549; assay: Cytotoxicity against human A549 cells assessed as reduction in cell viability at 25 uM incubated for 24 hrs by resazurin assay; format: toxicity, cell-based; conditions: a549, 24 h; outline: as §3
[31] = system: HEK293; assay: Cytotoxicity against human HEK293 cells assessed as reduction in cell viability at 25 uM incubated for 24 hrs by resazurin assay; format: toxicity, cell-based; conditions: hek293, 24 h; outline: as §3
[32] = system: J774.A1; assay: Cytotoxicity against mouse J774.A1 cells assessed as reduction in cell viability at 25 uM incubated for 24 hrs by resazurin assay; format: toxicity, cell-based; conditions: j774.a1, 24 h; outline: as §3
[33] = Metabolic stability in human liver microsomes at 2 to 4 uM incubated for 30 mins by LC-MS/MS analysis; format: ADME, Microsome; conditions: dose 2-4 µM, read-out: Stability
[34] = Metabolic stability in mouse liver microsomes at 2 to 4 uM incubated for 30 mins by LC-MS/MS analysis; format: ADME, Microsome; conditions: dose 2-4 µM, read-out: Stability

SMILES	IC50 [1]	MIC [2]	MIC [3]	Ki [4]	MIC [5]	MIC [6]	MIC [7]	MIC [8]	MIC [9]	fold change (FC) [10]	fold change (FC) [11]	inhibition [27]	inhibition [28]	inhibition [29]	Activity [30]	Activity [31]	Activity [32]	remaining at 0.5 h [33]	remaining at 0.5 h [34]	further results
O=C(CCCN1CCC(O)(c2ccc(Cl)cc2)CC1)c1ccc(F)cc1 [HALOPERIDOL]	390 nM	≤ 1.25 µg/mL	5 µg/mL	390 nM	> 62.5 µM	> 62.5 µM	62.5 µM (≈ 23.5 µg/mL)	62.5 µM (≈ 23.5 µg/mL)	31.3 µM (≈ 11.8 µg/mL)	16	4									Activity [12]: Non-Toxic; Activity [13]: 70%; Activity [14]: Toxic; Activity [15]: 100%
O=C(CCCN1CCC(O)(c2ccc(F)cc2)CC1)c1ccc(Cl)cc1	2600 nM	≤ 1.25 µg/mL	10 µg/mL		> 62.5 µM	> 62.5 µM	> 62.5 µM	> 62.5 µM	> 62.5 µM	16	4									Activity [16]: Active; Activity [17]: Active; Activity [18]: Active; Activity [19]: Active; Activity [20]: Active; Activity [21]: Active; Activity [22]: Active; Activity [23]: Active; Activity [24]: Active; Activity [25]: Active; Activity [26]: Active
O=C(CCCN1CCC(O)(c2ccc(F)cc2)CC1)c1ccc(F)cc1	760 nM	≤ 1.25 µg/mL	5 µg/mL	910 nM	> 62.5 µM	> 62.5 µM	> 62.5 µM	> 62.5 µM	> 62.5 µM	16	4									
CC(C)(C)c1ccc(C(=O)CCCN2CCC(O)(c3ccc(Cl)cc3)CC2)cc1	> 200000 nM				15.6 µM (≈ 6.46 µg/mL)	> 62.5 µM	7.8 µM (≈ 3.23 µg/mL)	7.8 µM (≈ 3.23 µg/mL)	3.9 µM (≈ 1.61 µg/mL)	16	4	Active	Active	Active	Toxic	Toxic	Toxic	60%	68%	
CC(C)(C)c1ccc(C(=O)CCCN2CCC(O)(c3ccc(Br)cc3)CC2)cc1	> 200000 nM				15.6 µM (≈ 7.15 µg/mL)	> 62.5 µM	7.8 µM (≈ 3.58 µg/mL)	7.8 µM (≈ 3.58 µg/mL)	3.9 µM (≈ 1.79 µg/mL)	16	4	Active	Active	Active	Toxic	Toxic	Toxic	56%	58%	
